Results taken from paper PMC4002258 (Biochimica et biophysica acta, 2013).
Values joined by “and” are separate entries in the source; they are usually repeats but may differ in a detail not shown here. Identical values can stand only once. Marks after values point to notes of the source that are not given here.

Assays:
Assay type in all cases: biochemical
[1] = target: T1, human recombinant core 3 β1,3-GlcNAc-transferase (C3GnT) (Homo sapiens, UniProt Q6ZMB0); test: C3GnT glycosyltransferase assay; details: for C3GnT activity (%): acceptor substrate 0.5 mM, 0.5 mM GalNAcα-Bn set to 100%; for Vmax / Km: C3GnT; for Vmax: acceptor substrate; for Km: apparent KM for acceptor substrate
T1 sequence (Q6ZMB0 32-384 limits assumed): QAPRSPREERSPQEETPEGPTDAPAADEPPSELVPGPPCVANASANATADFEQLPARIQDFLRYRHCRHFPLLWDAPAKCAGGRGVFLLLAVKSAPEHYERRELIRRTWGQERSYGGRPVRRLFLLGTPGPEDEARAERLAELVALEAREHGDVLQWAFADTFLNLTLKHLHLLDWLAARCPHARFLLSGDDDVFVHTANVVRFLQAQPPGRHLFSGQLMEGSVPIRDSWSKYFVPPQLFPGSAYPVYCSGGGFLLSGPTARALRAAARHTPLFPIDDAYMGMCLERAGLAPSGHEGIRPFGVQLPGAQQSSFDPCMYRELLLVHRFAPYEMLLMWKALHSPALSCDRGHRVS

[2] = target: human recombinant core 1 β1,3-Gal-transferase (C1GalT) (Homo sapiens, UniProt Q9NS00); test: C1GalT glycosyltransferase assay; details: for C1GalT activity (%): acceptor substrate 0.5 mM, 0.5 mM GalNAcα-Bn set to 100%
[3] = target: T2, human recombinant core 2/4 β1,6-GlcNAc-transferase (C2GnT2) (Homo sapiens, UniProt O95395); details: for C2GnT2 activity (%): acceptor substrate 0.5 mM, 0.5 mM Galβ1–3GalNAcα-pnp set to 100%
T2 sequence (O95395 27-438): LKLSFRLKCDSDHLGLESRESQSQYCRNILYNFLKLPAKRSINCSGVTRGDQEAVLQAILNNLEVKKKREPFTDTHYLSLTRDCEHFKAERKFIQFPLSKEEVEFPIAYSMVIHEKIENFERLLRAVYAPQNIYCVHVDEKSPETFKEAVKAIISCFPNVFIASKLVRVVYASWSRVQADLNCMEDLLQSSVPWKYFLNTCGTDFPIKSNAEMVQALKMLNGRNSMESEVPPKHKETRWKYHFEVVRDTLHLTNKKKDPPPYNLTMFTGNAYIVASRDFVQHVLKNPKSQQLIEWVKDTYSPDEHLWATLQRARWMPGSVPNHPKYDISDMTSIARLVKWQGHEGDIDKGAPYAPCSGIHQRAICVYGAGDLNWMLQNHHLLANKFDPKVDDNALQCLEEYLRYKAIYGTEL

[4] = target: T3, human recombinant core 2 β1,6-GlcNAc-transferase (C2GnT1) (Homo sapiens, UniProt Q02742); test: C2GnT1 glycosyltransferase assay; details: for C2GnT1 activity (%): acceptor substrate 0.5 mM, 0.5 mM Galβ1–3GalNAcα-pnp set to 100%
T3 sequence (Q02742 33-428 limits assumed): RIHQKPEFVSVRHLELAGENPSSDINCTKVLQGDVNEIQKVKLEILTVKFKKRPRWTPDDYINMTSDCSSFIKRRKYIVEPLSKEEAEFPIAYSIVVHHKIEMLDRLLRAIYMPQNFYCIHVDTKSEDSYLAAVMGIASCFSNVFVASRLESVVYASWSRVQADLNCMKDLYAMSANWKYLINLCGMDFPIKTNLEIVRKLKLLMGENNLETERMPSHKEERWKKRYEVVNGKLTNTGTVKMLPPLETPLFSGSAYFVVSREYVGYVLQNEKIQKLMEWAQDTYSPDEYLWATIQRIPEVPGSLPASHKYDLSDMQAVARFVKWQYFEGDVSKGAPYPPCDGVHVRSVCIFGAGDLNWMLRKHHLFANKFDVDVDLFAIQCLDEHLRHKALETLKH

[5] = target: T1, human recombinant core 3 β1,3-GlcNAc-transferase (C3GnT); test: Inhibition of C3GnT; details: inhibitor 0.5 mM, 0.5 mM GalNAcα-Bn acceptor
Method in brief: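 His-tagged human C3GnT from Sf9 cells, Ni2+-NTA purified, 0.003 mg protein per assay. Inhibitor at acceptor concentration unless indicated. Incubated 1 h at 37 °C, then cold-water stop. AG1×8 anion exchange; eluate counted by scintillation.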

[6] = target: T3, human recombinant core 2 β1,6-GlcNAc-transferase (C2GnT1); test: Inhibition of C2GnT1; details: inhibitor 0.5 mM, 0.5 mM Galβ1–3GalNAcα-pnp acceptor

Chain of human recombinant core 1 β1,3-Gal-transferase (C1GalT) (Q9NS00 30-363 limits assumed): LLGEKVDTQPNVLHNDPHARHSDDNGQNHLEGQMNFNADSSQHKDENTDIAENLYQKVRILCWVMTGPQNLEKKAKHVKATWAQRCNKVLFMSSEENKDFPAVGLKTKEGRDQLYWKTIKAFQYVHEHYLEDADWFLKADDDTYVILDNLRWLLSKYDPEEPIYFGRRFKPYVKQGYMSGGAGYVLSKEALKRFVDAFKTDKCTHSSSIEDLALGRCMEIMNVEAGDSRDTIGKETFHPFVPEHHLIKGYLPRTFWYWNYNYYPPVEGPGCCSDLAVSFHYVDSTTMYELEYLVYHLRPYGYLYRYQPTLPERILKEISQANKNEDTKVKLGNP

C3GnT activity (%) [1] | C1GalT activity (%) [2] | Compound | also measured
100 ^b % | 100 ^a % | CC(=O)N[C@H]1[C@@H](OCc2ccccc2)O[C@H](CO)[C@H](O)[C@@H]1O [GalNAcα-Bn, reference compound] | Vmax [1]: 0.95 µmol/h/mg; Km [1]: 3000 µM; Vmax ([2]; C1GalT, acceptor substrate): 0.14 µmol/h/mg; Km ([2]; C1GalT, apparent KM for acceptor substrate): 800 µM; C2GnT2 activity (%) [3]: <1%; C2GnT1 activity (%) [4]: <1%
<1% | <1% | CC(=O)N[C@H]1[C@H](OCc2ccccc2)O[C@H](CO)[C@@H](O[C@@H]2O[C@H](CO)[C@H](O)[C@H](O)[C@H]2NC(C)=O)[C@@H]1O [GalNAcβ1–4GlcNAcβ-Bn] | –
<1% | <1% | CCO[C@H]1[C@@H](O)[C@@H](CO)O[C@H](OCc2ccccc2)[C@@H]1NC(C)=O [3-O-Ethyl-GalNAcα-Bn] | –
<1% | <1% | [2H]C([2H])([2H])O[C@@H]1O[C@H](CO[C@@H]2O[C@H](CO)[C@@H](O)[C@H](O)[C@H]2NC(C)=O)[C@H](O)[C@H](O)[C@H]1O [GlcNAcβ1–6-Galβ-OCD3] | –
5% | 259% | TTTVTP-(GalNAcα)TPTG | –
<1% | <1% | CC(=O)N[C@@H]1C[C@@H](O)[C@@H](CO)O[C@@H]1OCc1ccccc1 [3-Deoxy-GalNAcα-Bn] | C2GnT2 activity (%) [3]: <1%; C2GnT1 activity (%) [4]: <1%
<1% | <1% | CC(=O)N[C@H]1[C@@H](OCc2ccccc2)O[C@H](CO)C[C@@H]1O [4-Deoxy-GalNAcα-Bn] | –
<1% | 38% | CC(=O)N[C@H]1[C@H](OC[C@H]2O[C@H](Oc3ccccc3[N+](=O)[O-])[C@H](NC(C)=O)[C@@H](O)[C@H]2O)O[C@H](CO)[C@@H](O[C@@H]2O[C@H](CO)[C@H](O)[C@H](O)[C@H]2O)[C@@H]1O [Galβ1–4GlcNAcβ1–6GalNAcα-onp] | –
<1% | <1% | CC(=O)N[C@H]1[C@@H](OCc2ccccc2)O[C@H](C)[C@H](O)[C@@H]1O[C@@H]1O[C@H](CO)[C@H](O)[C@H](O)[C@H]1O [Galβ1–3(6-deoxy)GalNAcα-Bn] | C2GnT2 activity (%) [3]: <1%; C2GnT1 activity (%) [4]: <1%
<1% | <1% | CC(=O)NC1C(OP(=O)(O)OP(=O)(O)OCCCCCCCCCCCOc2ccccc2)OC(CO)C(O)C1O (stereo not shown) [GalNAcα-O-PO3-PO3-(CH2)11-O-Ph] | –
<1% | 68% | CC(=O)N[C@H]1[C@@H](OCc2ccccc2)O[C@H](C)[C@H](O)[C@@H]1O [6-Deoxy-GalNAcα-Bn] | –

Continued, compound first:

Compound | C3GnT activity (%) [1] | C1GalT activity (%) [2] | also measured
CC(=O)N[C@H]1[C@@H](OCc2ccccc2)O[C@H](CO[C@@H]2O[C@H](CO)[C@@H](O[C@@H]3O[C@H](CO)[C@H](O)[C@H](O)[C@H]3O)[C@H](O)[C@H]2O)[C@H](O)[C@@H]1O [Galβ1–4Glcβ1–6GalNAcα-Bn] | <1% | 63% | –
CC(=O)N[C@H]1[C@@H](OCc2ccccc2)O[C@H](CO[C@@H]2O[C@H](CO)[C@H](O)[C@H](O)[C@H]2O)[C@H](O)[C@@H]1O [Galβ1–6GalNAcα-Bn] | <1% | 30% | –
CCC(=O)N[C@H]1[C@@H](OCc2ccccc2)O[C@H](CO)[C@H](O)[C@@H]1O [2-N-Propionyl-GalNα-Bn] | 62% | 60% | –
TT-(GalNAcα)TVTPTPTG | 8% | 99% | –
CCCO[C@H]1[C@@H](O)[C@@H](CO)O[C@H](OCc2ccccc2)[C@@H]1NC(C)=O [3-O-Propyl-GalNAcα-Bn] | <1% | <1% | –
Ac-GHA-(GalNAcα)TSLPVTG-NH2 | 22% | 564% | –
CC(=O)N[C@H]1C(O)O[C@H](CO)[C@H](O)[C@@H]1O (stereo partly shown) [GalNAc, reference compound] | <1% | 6% | –
C=C(C)C1CC=C(CO[C@H]2O[C@H](CO)[C@H](O)[C@H](O)[C@H]2NC(C)=O)CC1 (stereo partly shown) [GalNAcα-perillyl] | 153% | 102% | Vmax [1]: 0.4 µmol/h/mg and 0.40 µmol/h/mg; Km [1]: 300 µM
A-(GalNAcα)T | 15% | – | –
OC[C@H]1O[C@H](OCc2ccccc2)C[C@@H](O)[C@H]1O [2-Deoxy-Galα-Bn] | <1% | <1% | –
CC(=O)N[C@H]1[C@@H](OCc2ccccc2)O[C@H](COCCCC2CO2)[C@H](O)[C@@H]1O (stereo partly shown) [6-O-(4,5-Anhydro)pentyl-GalNAcα-Bn] | <1% | 191% | –
CC(=O)N[C@H]1[C@H](OC[C@H]2O[C@H](Oc3ccc4ccccc4c3)[C@H](O)[C@@H](O)[C@H]2O)O[C@H](CO)[C@@H](O[C@@H]2O[C@H](CO)[C@H](O)[C@H](O)[C@H]2O)[C@@H]1O [Galβ1–4GlcNAcβ1–6Galα-(2-naphthyl)] | <1% | <1% | –
CC(=O)N[C@H]1[C@@H](Oc2ccc([N+](=O)[O-])cc2)O[C@H](CO)[C@H](O)[C@@H]1O [GalNAcα-pnp] | 88% | 204% | –
CC(=O)N[C@H]1[C@@H](OCc2ccccc2)O[C@H](CO[C@@H]2O[C@H](CO)[C@@H](O)[C@H](O)[C@H]2NC(C)=O)[C@H](O)[C@@H]1O [GlcNAcβ1–6-GalNAcα-Bn] | <1% | 74% | C2GnT2 activity (%) [3]: <1%; C2GnT1 activity (%) [4]: <1%
CC(=O)N[C@H]1[C@@H](OCc2ccccc2)O[C@H](CO[C@@H]2O[C@H](CO)[C@@H](F)[C@H](O)[C@H]2NC(C)=O)[C@H](O)[C@@H]1O [4-F-4-Deoxy-GlcNAcβ1–6-GalNAcα-Bn] | <1% | 88% | –
[Cl][Mn][Cl] [Mn^2+, MnCl2] | – | – | C1GalT activity with cofactor/additive ([2]; 12.5 mM metal ion or EDTA, Mn2+ taken as 100%): 100%; EC50 ([2]; read-out: MnCl2 concentration for half-maximal C1GalT activity): 250 µM; reduction of C2GnT2 activity ([3]; 12.5 mM in the assay, core 1 or core 3 substrates): 83–85%; reduction of C2GnT1 activity ([4]; 12.5 mM in the assay): 61%
TTTV-(GalNAcα)TPTPTG | 10% | 270% | –
Ac-V-(GalNAcα)TP-NH2 | 36% | 71% | –
CCCC(=O)N[C@H]1[C@@H](OCc2ccccc2)O[C@H](CO)[C@H](O)[C@@H]1O [2-N-Butyryl-GalNα-Bn, benzyl 2-butanamido-2-deoxy-α-D-galactoside] | <1% | <1% | C3GnT Inhibition (%) [5]: did not inhibit; C2GnT1 Inhibition (%) [6]: did not inhibit; C2GnT2 activity (%) [3]: <1%; C2GnT1 activity (%) [4]: <1%
AHGVT-(GalNAcα)SAPDTRPAPGSTAPPA | 15% | 39% | C2GnT2 activity (%) [3]: <1%; C2GnT1 activity (%) [4]: <1%
CC(=O)N[C@H]1[C@@H](Oc2ccccc2)O[C@H](CO)[C@H](O)[C@@H]1O [GalNAcα-phenyl] | 37% | 181% | –
